Assay results from ChEMBL document CHEMBL1649256, “Comparison of assessment of oxygen consumption, Etest, and CLSI M38-A2 broth microdilution methods for evaluation of the susceptibility of Aspergillus fumigatus to posaconazole” (2009).

Tests used:
Assay type in all cases: functional
Aspergillus fumigatus [1] = assay: Antimicrobial activity against Aspergillus fumigatus isolate 46 by CLSI M38-A2 broth microdilution method
Aspergillus fumigatus [2] = assay: Antimicrobial activity against Aspergillus fumigatus isolate 48 by CLSI M38-A2 broth microdilution method
Aspergillus fumigatus [3] = assay: Antimicrobial activity against Aspergillus fumigatus isolate 46 by oxygen consumption method
Aspergillus fumigatus [4] = assay: Antimicrobial activity against Aspergillus fumigatus isolate 49 by CLSI M38-A2 broth microdilution method
Aspergillus fumigatus [5] = assay: Antimicrobial activity against Aspergillus fumigatus isolate 6 after 24 hrs by Etest; conditions: isolate 6, 24 h
Aspergillus fumigatus [6] = assay: Antimicrobial activity against Aspergillus fumigatus isolate 8 after 24 hrs by Etest; conditions: isolate 8, 24 h
Aspergillus fumigatus [7] = assay: Antimicrobial activity against Aspergillus fumigatus isolate 9 after 24 hrs by Etest; conditions: isolate 9, 24 h
Aspergillus fumigatus [8] = assay: Antimicrobial activity against Aspergillus fumigatus isolate 13 after 24 hrs by Etest; conditions: isolate 13, 24 h
Method in brief: (§1)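 Posaconazole Etest strips placed on RPMI 1640 agar with 2% glucose, pH 7.0, and run per the strip maker's instructions. Incubation at 35°C, with the MIC read at 24 h and at 48 h.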

Aspergillus fumigatus [9] = assay: Antimicrobial activity against Aspergillus fumigatus isolate 17 after 24 hrs by Etest; conditions: isolate 17, 24 h; method in brief: as §1
Aspergillus fumigatus [10] = assay: Antimicrobial activity against Aspergillus fumigatus isolate 20 after 24 hrs by Etest; conditions: isolate 20, 24 h; method in brief: as §1
Aspergillus fumigatus [11] = assay: Antimicrobial activity against Aspergillus fumigatus isolate 25 after 24 hrs by Etest; conditions: isolate 25, 24 h
Method in brief: (§2)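 Etest strips on RPMI 1640 agar with 2% glucose, pH 7.0, run per manufacturer's instructions. Incubated at 35°C; MIC read at 24 h.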

Aspergillus fumigatus [12] = assay: Antimicrobial activity against Aspergillus fumigatus isolate 26 after 24 hrs by Etest; conditions: isolate 26, 24 h; method in brief: as §2
Aspergillus fumigatus [13] = assay: Antimicrobial activity against Aspergillus fumigatus isolate 27 after 24 hrs by Etest; conditions: isolate 27, 24 h; method in brief: as §2
Aspergillus fumigatus [14] = assay: Antimicrobial activity against Aspergillus fumigatus isolate 29 after 24 hrs by Etest; conditions: isolate 29, 24 h; method in brief: as §2
Aspergillus fumigatus [15] = assay: Antimicrobial activity against Aspergillus fumigatus isolate 30 after 24 hrs by Etest; conditions: isolate 30, 24 h; method in brief: as §2
Aspergillus fumigatus [16] = assay: Antimicrobial activity against Aspergillus fumigatus isolate 35 after 24 hrs by Etest; conditions: isolate 35, 24 h
Method in brief: (§3)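 Posaconazole Etest strips on RPMI 1640 agar with 2% glucose, pH 7.0, run per the strip maker's instructions. Incubated at 35°C. MIC read at 24 h and at 48 h, matching the time in each line.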

Aspergillus fumigatus [17] = assay: Antimicrobial activity against Aspergillus fumigatus isolate 37 after 24 hrs by Etest; conditions: isolate 37, 24 h; method in brief: as §3
Aspergillus fumigatus [18] = assay: Antimicrobial activity against Aspergillus fumigatus isolate 39 after 24 hrs by Etest; conditions: isolate 39, 24 h; method in brief: as §3
Aspergillus fumigatus [19] = assay: Antimicrobial activity against Aspergillus fumigatus isolate 46 after 24 hrs by Etest; conditions: isolate 46, 24 h
Aspergillus fumigatus [20] = assay: Antimicrobial activity against Aspergillus fumigatus isolate 49 after 24 hrs by Etest; conditions: isolate 49, 24 h
Aspergillus fumigatus [21] = assay: Antimicrobial activity against Aspergillus fumigatus isolate 5 after 48 hrs by Etest; conditions: isolate 5, 48 h
Aspergillus fumigatus [22] = assay: Antimicrobial activity against Aspergillus fumigatus isolate 7 after 48 hrs by Etest; conditions: isolate 7, 48 h
Aspergillus fumigatus [23] = assay: Antimicrobial activity against Aspergillus fumigatus isolate 9 after 48 hrs by Etest; conditions: isolate 9, 48 h
Aspergillus fumigatus [24] = assay: Antimicrobial activity against Aspergillus fumigatus isolate 10 after 48 hrs by Etest; conditions: isolate 10, 48 h; method in brief: as §1
Aspergillus fumigatus [25] = assay: Antimicrobial activity against Aspergillus fumigatus isolate 12 after 48 hrs by Etest; conditions: isolate 12, 48 h; method in brief: as §1
Aspergillus fumigatus [26] = assay: Antimicrobial activity against Aspergillus fumigatus isolate 16 after 48 hrs by Etest; conditions: isolate 16, 48 h; method in brief: as §1
Aspergillus fumigatus [27] = assay: Antimicrobial activity against Aspergillus fumigatus isolate 18 after 48 hrs by Etest; conditions: isolate 18, 48 h; method in brief: as §1
Aspergillus fumigatus [28] = assay: Antimicrobial activity against Aspergillus fumigatus isolate 19 after 48 hrs by Etest; conditions: isolate 19, 48 h; method in brief: as §1
Aspergillus fumigatus [29] = assay: Antimicrobial activity against Aspergillus fumigatus isolate 27 after 48 hrs by Etest; conditions: isolate 27, 48 h
Method in brief: (§4)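 Etest strips on RPMI 1640 agar with 2% glucose, pH 7.0, run per manufacturer's instructions. Incubated at 35°C; MIC read at 48 h.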

Aspergillus fumigatus [30] = assay: Antimicrobial activity against Aspergillus fumigatus isolate 28 after 48 hrs by Etest; conditions: isolate 28, 48 h; method in brief: as §4
Aspergillus fumigatus [31] = assay: Antimicrobial activity against Aspergillus fumigatus isolate 36 after 48 hrs by Etest; conditions: isolate 36, 48 h; method in brief: as §3
Aspergillus fumigatus [32] = assay: Antimicrobial activity against Aspergillus fumigatus isolate 40 after 48 hrs by Etest; conditions: isolate 40, 48 h; method in brief: as §3
Aspergillus fumigatus [33] = assay: Antimicrobial activity against Aspergillus fumigatus isolate 45 after 48 hrs by Etest; conditions: isolate 45, 48 h
Aspergillus fumigatus [34] = assay: Antimicrobial activity against Aspergillus fumigatus isolate 50 after 48 hrs by Etest; conditions: isolate 50, 48 h
Aspergillus fumigatus [35] = assay: Antimicrobial activity against Aspergillus fumigatus isolate 7 by oxygen consumption method
Aspergillus fumigatus [36] = assay: Antimicrobial activity against Aspergillus fumigatus isolate 13 by oxygen consumption method
Method in brief: (§5)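 Conidial suspension in RPMI 1640 broth with posaconazole at 0.25 and 2 μg/ml. Tubes agitated 12 h at 37°C in a biological oxygen monitor. Available oxygen was monitored continuously, and the MIC was assigned from the oxygen quantification.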

Aspergillus fumigatus [37] = assay: Antimicrobial activity against Aspergillus fumigatus isolate 18 by oxygen consumption method; method in brief: as §5
Aspergillus fumigatus [38] = assay: Antimicrobial activity against Aspergillus fumigatus isolate 22 by oxygen consumption method
Method in brief: (§6)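 Conidial suspension in RPMI 1640 broth, 1.5 ml, with two drug concentrations (0.25 and 2 μg/ml). Tubes agitated 12 h at 37°C in a biological oxygen monitor. Available oxygen monitored continuously and quantified to assign the MIC.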

Aspergillus fumigatus [39] = assay: Antimicrobial activity against Aspergillus fumigatus isolate 30 by oxygen consumption method; method in brief: as §6
Aspergillus fumigatus [40] = assay: Antimicrobial activity against Aspergillus fumigatus isolate 35 by oxygen consumption method
Method in brief: (§7)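 Conidial suspension in RPMI 1640 broth, tested at two posaconazole levels (0.25 and 2 μg/ml). Agitated for 12 h at 37°C in a biological oxygen monitor. MIC derived from continuous monitoring and quantification of the available oxygen.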

Aspergillus fumigatus [41] = assay: Antimicrobial activity against Aspergillus fumigatus isolate 36 by oxygen consumption method; method in brief: as §7
Aspergillus fumigatus [42] = assay: Antimicrobial activity against Aspergillus fumigatus isolate 4 by CLSI M38-A2 broth microdilution method
Method in brief: (§8)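 CLSI M38-A2 broth microdilution with posaconazole. MIC taken as the lowest concentration with no visible growth at 48 h. C. parapsilosis ATCC 22019 and C. krusei ATCC 6258 were included as QC strains in every run.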

Aspergillus fumigatus [43] = assay: Antimicrobial activity against Aspergillus fumigatus isolate 7 by CLSI M38-A2 broth microdilution method
Aspergillus fumigatus [44] = assay: Antimicrobial activity against Aspergillus fumigatus isolate 20 by CLSI M38-A2 broth microdilution method
Method in brief: (§9)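 Reference broth microdilution per CLSI M38-A2. MIC read as absence of visible growth at 48 h. C. parapsilosis ATCC 22019 and C. krusei ATCC 6258 QC strains run in each test session.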

Aspergillus fumigatus [45] = assay: Antimicrobial activity against Aspergillus fumigatus isolate 26 by CLSI M38-A2 broth microdilution method; method in brief: as §9
Aspergillus fumigatus [46] = assay: Antimicrobial activity against Aspergillus fumigatus isolate 37 by CLSI M38-A2 broth microdilution method; method in brief: as §8

Measured: MIC

CC[C@@H]([C@H](C)O)n1ncn(-c2ccc(N3CCN(c4ccc(OC[C@@H]5CO[C@@](Cn6cncn6)(c6ccc(F)cc6F)C5)cc4)CC3)cc2)c1=O [POSACONAZOLE]
0.06 µg/mL: Aspergillus fumigatus [31] | Aspergillus fumigatus [42]
≥ 0.5 µg/mL: Aspergillus fumigatus [36]
0.05 µg/mL: Aspergillus fumigatus [17]
> 16 µg/mL: Aspergillus fumigatus [21]
0.5 µg/mL: Aspergillus fumigatus [15] | Aspergillus fumigatus [20] | Aspergillus fumigatus [23] | Aspergillus fumigatus [25]
0.125 µg/mL: Aspergillus fumigatus [1] | Aspergillus fumigatus [2] | Aspergillus fumigatus [4] | Aspergillus fumigatus [9] | Aspergillus fumigatus [13] | Aspergillus fumigatus [19] | Aspergillus fumigatus [33] | Aspergillus fumigatus [44] | Aspergillus fumigatus [45] | Aspergillus fumigatus [46]
1 µg/mL: Aspergillus fumigatus [5] | Aspergillus fumigatus [18]
≤ 0.25 µg/mL: Aspergillus fumigatus [3] | Aspergillus fumigatus [35] | Aspergillus fumigatus [37] | Aspergillus fumigatus [38] | Aspergillus fumigatus [39] | Aspergillus fumigatus [40] | Aspergillus fumigatus [41]
0.25 µg/mL: all other assays above
